Data taken from publication PMC6511231 (Cell reports, 2018).

Experiments:
[1] = target: T1, mouse LIN28Δ, mouse TUT4 and pre-let-7g (Mus musculus, UniProt Q8K3Y3); assay: LIN28-mediated let-7 oligouridylation assay; assay type: biochemical; details: 40 μM compound, 37°C, denaturing PAGE
T1 sequence (Q8K3Y3 16-184): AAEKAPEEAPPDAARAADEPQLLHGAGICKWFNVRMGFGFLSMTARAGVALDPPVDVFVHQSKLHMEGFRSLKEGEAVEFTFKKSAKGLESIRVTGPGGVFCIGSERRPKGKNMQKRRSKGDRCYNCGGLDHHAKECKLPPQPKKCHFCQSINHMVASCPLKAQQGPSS
T1 sequence (B2RX14 230-1424 partner): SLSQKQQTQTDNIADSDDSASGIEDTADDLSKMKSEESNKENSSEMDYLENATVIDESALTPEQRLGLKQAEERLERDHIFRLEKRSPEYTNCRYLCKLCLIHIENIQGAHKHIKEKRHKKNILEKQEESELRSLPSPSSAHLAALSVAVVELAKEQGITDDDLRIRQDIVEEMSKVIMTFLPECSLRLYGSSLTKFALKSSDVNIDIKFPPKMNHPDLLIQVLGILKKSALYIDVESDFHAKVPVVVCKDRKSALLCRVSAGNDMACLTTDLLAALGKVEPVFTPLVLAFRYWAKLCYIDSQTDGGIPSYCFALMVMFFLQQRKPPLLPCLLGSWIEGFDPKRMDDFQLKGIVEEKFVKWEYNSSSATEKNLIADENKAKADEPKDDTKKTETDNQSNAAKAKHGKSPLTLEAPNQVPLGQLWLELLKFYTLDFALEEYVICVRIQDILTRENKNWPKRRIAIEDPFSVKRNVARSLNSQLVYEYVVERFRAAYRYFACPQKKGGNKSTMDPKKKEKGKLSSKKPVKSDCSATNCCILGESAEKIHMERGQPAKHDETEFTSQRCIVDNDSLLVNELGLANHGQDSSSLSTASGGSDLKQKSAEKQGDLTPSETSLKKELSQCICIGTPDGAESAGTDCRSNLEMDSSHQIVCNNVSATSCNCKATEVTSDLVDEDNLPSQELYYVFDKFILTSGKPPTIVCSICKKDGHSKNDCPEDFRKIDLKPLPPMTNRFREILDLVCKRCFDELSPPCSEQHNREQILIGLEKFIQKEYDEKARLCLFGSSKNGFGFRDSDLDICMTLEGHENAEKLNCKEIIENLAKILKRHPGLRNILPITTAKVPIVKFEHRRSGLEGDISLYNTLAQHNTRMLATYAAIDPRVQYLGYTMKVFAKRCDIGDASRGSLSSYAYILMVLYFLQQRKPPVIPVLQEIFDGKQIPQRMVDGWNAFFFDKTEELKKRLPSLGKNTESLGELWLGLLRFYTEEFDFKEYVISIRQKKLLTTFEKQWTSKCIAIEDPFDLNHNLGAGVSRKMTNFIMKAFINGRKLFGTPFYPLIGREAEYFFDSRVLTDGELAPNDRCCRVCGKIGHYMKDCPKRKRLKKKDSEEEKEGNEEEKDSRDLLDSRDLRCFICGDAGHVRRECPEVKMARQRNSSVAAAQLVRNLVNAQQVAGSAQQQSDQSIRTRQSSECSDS
Summary of the method: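 Mouse LIN28A, mouse TUT4 (230–1424) and in vitro-transcribed, T4 PNK-radiolabelled pre-let-7g were incubated with test compound (40 μM screen; 80 μM follow-up) for 40 min at 37°C. Buffer: 20 mM Tris 7.5, 5% glycerol, 6 mM MgCl2, 6 mM DTT, 50 μM ZnCl2, 40 mM KCl, 200 μM UTP. Reactions were stopped with EDTA/SDS/proteinase K (50°C, 30 min) and run on denaturing PAGE. RNA and DMSO served as controls.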

TUT4 = TUT4 (Mus musculus, UniProt B2RX14); assay: Uridylation assay without LIN28; assay type: biochemical
[2] = target: mouse LIN28Δ:preE-let-7d complex (Mus musculus, UniProt Q8K3Y3); assay: HSQC spectroscopy; assay type: binding; details: 15N-labeled mouse LIN28Δ with unlabeled preE-let-7d
human LIN28Δ = human LIN28Δ (Homo sapiens, UniProt Q9H9Z2); assay: Saturation transfer difference spectroscopy, LIN28Δ; assay type: binding; details: 100 μM compound, 5 μM LIN28
Summary of the method: (§1)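 Protein was dialysed overnight into 20 mM Bis-Tris pH 6.0, 100 mM NaCl, 10% v/v glycerol-d8, 5 mM DTT and D2O. Test compound was dissolved in DMSO-d6. Samples held 100 μM compound and 5 μM protein in dialysis buffer. STD spectra were collected at 700 MHz, irradiating the macromolecule only at −2 ppm, with a 2 s transfer delay.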

preE-let-7f = assay: Saturation transfer difference spectroscopy, preE-let-7f; assay type: binding, human; details: preE-let-7f alone
[3] = target: CSD (residues 16–136) of LIN28 (Homo sapiens, UniProt Q9H9Z2); assay: Saturation transfer difference spectroscopy, CSD; assay type: binding; details: CSD alone
Summary of the method: as §1

LIN28ΔK102 = LIN28ΔK102 (Homo sapiens, UniProt Q9H9Z2, K102A); assay: Saturation transfer difference spectroscopy, K102A mutant; assay type: binding; details: K102A mutation, compared with LIN28Δ
Summary of the method: as §1

[4] = target: human LIN28Δ:preE-let-7f complex (Homo sapiens, UniProt Q9H9Z2); assay: Differential scanning fluorimetry; assay type: binding; details: SYPRO Orange; 63°C without compound
[5] = test system: HeLa control cells expressing GFP and not LIN28; assay: let-7-sensitive dual luciferase reporter assay, GFP control cells; assay type: cell-based, human; details: up to 100 μM
Summary of the method: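 HeLa cells were retrovirally transduced with FLAG-GFP (or LIN28) cDNA, puromycin-selected and single-cell cloned. They were then lentivirally given an 8×let-7-site Renilla/HSV-TK firefly cassette and selected with G418 as polyclonal populations. Cells were exposed to up to 100 μM test compound, lysed, and read for dual luciferase with firefly as internal control. Values were normalised to blanks.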

apoptosis = assay: Annexin V flow cytometry; assay type: cell-based; details: 100 μM, 48 hr
Summary of the method: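 Cells exposed to 100 μM test compound or vehicle for 48 hr, then harvested and stained with APC-conjugated annexin V following the kit protocol before flow cytometry.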

K562 leukemia cells = assay: qPCR of microRNA species in K562 cells; assay type: cell-based, human; details: 100 μM, 48 hr
Summary of the method: (§2)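 K562 leukaemia cells, or DKO+A mESCs (Lin28a/Lin28b double-knockout re-expressing wild-type LIN28A, in LIF/2i), were treated 48 hr with 100 μM test compound or vehicle. Total RNA was isolated with TRIzol and cDNA made with the miScript system. Mature and precursor microRNAs were quantified with specific primer assays relative to U6; n = 6 over two independent experiments.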

DKO+A mESCs = assay: qPCR of let-7 species in DKO+A mESCs; assay type: cell-based, mouse; details: 100 μM, 48 hr, LIF/2i culture, vs vehicle
Summary of the method: as §2

Chain of human LIN28Δ:preE-let-7f complex (Q9H9Z2 16-187, stated change not applied, one chain of several): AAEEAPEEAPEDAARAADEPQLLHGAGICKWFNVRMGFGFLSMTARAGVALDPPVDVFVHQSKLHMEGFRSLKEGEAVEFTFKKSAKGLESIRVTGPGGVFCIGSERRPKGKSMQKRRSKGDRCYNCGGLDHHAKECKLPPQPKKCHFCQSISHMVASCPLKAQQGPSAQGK
Chain of human LIN28Δ (Q9H9Z2 16-187, stated change not applied): as the sequence (Q9H9Z2 16-187, stated change not applied, one chain of several) above
Chain of LIN28ΔK102 (Q9H9Z2 16-187 K102A): as the sequence (Q9H9Z2 16-187, stated change not applied, one chain of several) above, with K87A counted along it
Chain of CSD (residues 16–136) of LIN28 (Q9H9Z2 16-136): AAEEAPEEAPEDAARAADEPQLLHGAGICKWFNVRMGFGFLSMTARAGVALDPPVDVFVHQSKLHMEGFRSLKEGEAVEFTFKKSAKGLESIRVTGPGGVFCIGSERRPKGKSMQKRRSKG

CCOc1cccc2c1N[C@@H](c1ccc(C(=O)O)cc1)[C@H]1CC=C[C@@H]21 [LI71]
Inhibition of LIN28-mediated oligouridylation [1]: completely inhibited
Catalytic activity of TUT4 when LIN28 is not present (TUT4): does not abolish catalytic activity of TUT4
HSQC peak intensity changes [2]: minor intensity reductions for a number of residues
Saturation transfer difference peaks (human LIN28Δ): saturation transfer difference peaks of LI71 occur
Saturation transfer difference peaks (preE-let-7f): but not preE-let-7f
Saturation transfer difference signals [3]: induces the LI71 saturation transfer difference signals
Saturation transfer difference signal (LIN28ΔK102): increases the saturation transfer difference signal
Melting temperature of LIN28Δ:preE-let-7f complex with compound [4]: 60 °C
Relative Renilla luciferase activity [5]: did not show an effect
Apoptosis (apoptosis): did not increase apoptosis
let-7 precursor species (K562 leukemia cells): not correlated with increased levels of let-7 precursor species
miR-16 (non-LIN28-regulated microRNA) (K562 leukemia cells): small but significant effect
miR-93, miR-99a and miR-151 (non-LIN28-regulated microRNAs) (K562 leukemia cells): did not observe significant effects
Mature let-7 species (K562 leukemia cells; vs DMSO): significant increase in several let-7 species
Mature let-7 species (DKO+A mESCs): increased levels of mature let-7 species
